Values after ≈ are worked out from the molar mass of the structure shown.
How the values were obtained:
Aspergillus fumigatus [1] = test: Antifungal activity against Aspergillus fumigatus human isolate after 72 hrs by serial dilution method; type: functional
Summary of the method: (§1)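 Modified microdilution MIC. Spores were washed from malt agar cultures with sterile 0.85% saline containing 0.1% Tween 80 and adjusted to about 1.0 × 10^5 per 100 µl well in malt broth. Compounds were dissolved in DMSO (1 mg/ml). Plates incubated 72 h at 28 °C. MIC is the lowest concentration with no visible growth under a binocular microscope. Bifonazole and ketoconazole were the references.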

Pseudomonas aeruginosa [2] = test: Antibacterial activity against Pseudomonas aeruginosa ATCC 27853 treated for 24 hrs followed by sub-cultivated for 72 hrs by micro dilution method; type: functional
Summary of the method: (§2)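 2 µl from each well was serially subcultured into 100 µl fresh broth per well and incubated a further 72 h. MBC is the lowest concentration with no visible growth, taken as 99.5% killing of the original inoculum. Streptomycin and ampicillin were the positive controls.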

Pseudomonas aeruginosa [3] = test: Antibacterial activity against Pseudomonas aeruginosa ATCC 27853 after 24 hrs by micro dilution method; type: functional; details: ATCC 27853, 24 h
Summary of the method: (§3)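 Microdilution MIC in 96-well plates. Bacterial suspensions adjusted in sterile saline to 1.0 × 10^5 CFU/ml, giving 1.0 × 10^4 cfu per well in LB broth. Compounds tested at up to 1 mg/ml. Plates incubated 24 h. MIC taken as the lowest concentration with no visible growth under a binocular microscope. OD at 655 nm was also read against a blank and the positive control. Streptomycin and ampicillin were the positive controls.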

Trichoderma viride [4] = test: Antifungal activity against Trichoderma viride IAM 5061 after 72 hrs by serial dilution method; type: functional; details: IAM 5061, 72 h; summary of the method: as §1
Staphylococcus aureus [5] = test: Antibacterial activity against Staphylococcus aureus ATCC 6538 after 24 hrs by micro dilution method; type: functional; details: ATCC 6538, 24 h; summary of the method: as §3
Salmonella typhimurium [6] = test: Antibacterial activity against Salmonella Typhimurium ATCC 13311 treated for 24 hrs followed by sub-cultivated for 72 hrs by micro dilution method; type: functional, Salmonella enterica subsp. enterica serovar Typhimurium; details: Salmonella enterica; summary of the method: as §2
Trichoderma viride [7] = test: Antifungal activity against Trichoderma viride IAM 5061 treated for 72 hrs followed by sub-cultivated for 5 days by serial dilution method; type: functional
Summary of the method: (§4)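 MFC obtained after the 72 h, 28 °C malt-broth microdilution (spore inoculum about 1.0 × 10^5 per well, compounds from 1 mg/ml DMSO). 2 µl was serially subcultured into 100 µl broth per well and incubated a further 5 days at 28 °C. MFC is the lowest concentration with no visible growth, taken as 99.5% killing of the original inoculum.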

Aspergillus niger [8] = test: Antifungal activity against Aspergillus niger ATCC 6275 treated for 72 hrs followed by sub-cultivated for 5 days by serial dilution method; type: functional; summary of the method: as §4
Bacillus cereus [9] = test: Antibacterial activity against Bacillus cereus clinical isolate after 24 hrs by micro dilution method; type: functional; summary of the method: as §3
Aspergillus flavus [10] = test: Antifungal activity against Aspergillus flavus ATCC 9643 treated for 72 hrs followed by sub-cultivated for 5 days by serial dilution method; type: functional; summary of the method: as §4
Micrococcus flavus [11] = test: Antibacterial activity against Micrococcus flavus ATCC 10240 treated for 24 hrs followed by sub-cultivated for 72 hrs by micro dilution method; type: functional; summary of the method: as §2
Aspergillus versicolor [12] = test: Antifungal activity against Aspergillus versicolor ATCC 11730 treated for 72 hrs followed by sub-cultivated for 5 days by serial dilution method; type: functional; summary of the method: as §4
Aspergillus flavus [13] = test: Antifungal activity against Aspergillus flavus ATCC 9643 after 72 hrs by serial dilution method; type: functional; details: ATCC 9643, 72 h; summary of the method: as §1
Salmonella typhimurium [14] = test: Antibacterial activity against Salmonella Typhimurium ATCC 13311 after 24 hrs by micro dilution method; type: functional, Salmonella enterica subsp. enterica serovar Typhimurium; details: Salmonella enterica, ATCC 13311, 24 h; summary of the method: as §3
Fulvia fulva [15] = test: Antifungal activity against Fulvia fulva treated for 72 hrs followed by sub-cultivated for 5 days by serial dilution method; type: functional; summary of the method: as §4
Penicillium ochrochloron [16] = test: Antifungal activity against Penicillium ochrochloron ATCC 9112 after 72 hrs by serial dilution method; type: functional; details: ATCC 9112, 72 h; summary of the method: as §1
Enterobacter cloacae [17] = test: Antibacterial activity against Enterobacter cloacae human isolate after 24 hrs by micro dilution method; type: functional; summary of the method: as §3
Talaromyces funiculosus [18] = test: Antifungal activity against Penicillium funiculosum ATCC 36839 treated for 72 hrs followed by sub-cultivated for 5 days by serial dilution method; type: functional; summary of the method: as §4
Micrococcus flavus [19] = test: Antibacterial activity against Micrococcus flavus ATCC 10240 after 24 hrs by micro dilution method; type: functional; details: ATCC 10240, 24 h; summary of the method: as §3
Talaromyces funiculosus [20] = test: Antifungal activity against Penicillium funiculosum ATCC 36839 after 72 hrs by serial dilution method; type: functional; details: ATCC 36839, 72 h; summary of the method: as §1
Aspergillus fumigatus [21] = test: Antifungal activity against Aspergillus fumigatus human isolate treated for 72 hrs followed by sub-cultivated for 5 days by serial dilution method; type: functional; summary of the method: as §4
Listeria monocytogenes [22] = test: Antibacterial activity against Listeria monocytogenes NCTC 7973 after 24 hrs by micro dilution method; type: functional; details: NCTC 7973, 24 h; summary of the method: as §3
Escherichia coli [23] = test: Antibacterial activity against Escherichia coli ATCC 35210 after 24 hrs by micro dilution method; type: functional; details: ATCC 35210, 24 h; summary of the method: as §3
Bacillus cereus [24] = test: Antibacterial activity against Bacillus cereus clinical isolate treated for 24 hrs followed by sub-cultivated for 72 hrs by micro dilution method; type: functional; summary of the method: as §2
Aspergillus niger [25] = test: Antifungal activity against Aspergillus niger ATCC 6275 after 72 hrs by serial dilution method; type: functional; details: ATCC 6275, 72 h; summary of the method: as §1
Aspergillus versicolor [26] = test: Antifungal activity against Aspergillus versicolor ATCC 11730 after 72 hrs by serial dilution method; type: functional; details: ATCC 11730, 72 h; summary of the method: as §1
Penicillium ochrochloron [27] = test: Antifungal activity against Penicillium ochrochloron ATCC 9112 treated for 72 hrs followed by sub-cultivated for 5 days by serial dilution method; type: functional; summary of the method: as §4
Fulvia fulva [28] = test: Antifungal activity against Fulvia fulva after 72 hrs by serial dilution method; type: functional; summary of the method: as §1
Enterobacter cloacae [29] = test: Antibacterial activity against Enterobacter cloacae human isolate treated for 24 hrs followed by sub-cultivated for 72 hrs by micro dilution method; type: functional; summary of the method: as §2
Listeria monocytogenes [30] = test: Antibacterial activity against Listeria monocytogenes NCTC 7973 treated for 24 hrs followed by sub-cultivated for 72 hrs by micro dilution method; type: functional; summary of the method: as §2
Staphylococcus aureus [31] = test: Antibacterial activity against Staphylococcus aureus ATCC 6538 treated for 24 hrs followed by sub-cultivated for 72 hrs by micro dilution method; type: functional; summary of the method: as §2
Escherichia coli [32] = test: Antibacterial activity against Escherichia coli ATCC 35210 treated for 24 hrs followed by sub-cultivated for 72 hrs by micro dilution method; type: functional; summary of the method: as §2

## CCNc1nnc(Cc2cc(OC)c(OC)cc2S(=O)(=O)N(C)C)o1
Aspergillus fumigatus [1]
  MIC: 270 µM (≈ 100 µg/mL)
Pseudomonas aeruginosa [2]
  MBC: 540 µM (≈ 200 µg/mL)
Pseudomonas aeruginosa [3]
  MIC: 270 µM (≈ 100 µg/mL)
Trichoderma viride [4]
  MIC: 30 µM (≈ 11.1 µg/mL)
Staphylococcus aureus [5]
  MIC: 140 µM (≈ 51.9 µg/mL)
Salmonella typhimurium [6]
  MBC: 270 µM (≈ 100 µg/mL)
Trichoderma viride [7]
  MFC: 30 µM (≈ 11.1 µg/mL)
Aspergillus niger [8]
  MFC: 140 µM (≈ 51.9 µg/mL)
Bacillus cereus [9]
  MIC: 140 µM (≈ 51.9 µg/mL)
Aspergillus flavus [10]
  MFC: 400 µM (≈ 148 µg/mL)
Micrococcus flavus [11]
  MBC: 540 µM (≈ 200 µg/mL)
Aspergillus versicolor [12]
  MFC: 400 µM (≈ 148 µg/mL)
Aspergillus flavus [13]
  MIC: 140 µM (≈ 51.9 µg/mL)
Salmonella typhimurium [14]
  MIC: 140 µM (≈ 51.9 µg/mL)
Fulvia fulva [15]
  MFC: 270 µM (≈ 100 µg/mL)
Penicillium ochrochloron [16]
  MIC: 140 µM (≈ 51.9 µg/mL)
Enterobacter cloacae [17]
  MIC: 670 µM (≈ 248 µg/mL)
Talaromyces funiculosus [18]
  MFC: 270 µM (≈ 100 µg/mL)
Micrococcus flavus [19]
  MIC: 270 µM (≈ 100 µg/mL)
Talaromyces funiculosus [20]
  MIC: 140 µM (≈ 51.9 µg/mL)
Aspergillus fumigatus [21]
  MFC: 270 µM (≈ 100 µg/mL)
Listeria monocytogenes [22]
  MIC: 270 µM (≈ 100 µg/mL)
Escherichia coli [23]
  MIC: 140 µM (≈ 51.9 µg/mL)
Bacillus cereus [24]
  MBC: 270 µM (≈ 100 µg/mL)
Aspergillus niger [25]
  MIC: 140 µM (≈ 51.9 µg/mL)
Aspergillus versicolor [26]
  MIC: 140 µM (≈ 51.9 µg/mL)
Penicillium ochrochloron [27]
  MFC: 270 µM (≈ 100 µg/mL)
Fulvia fulva [28]
  MIC: 270 µM (≈ 100 µg/mL)
Enterobacter cloacae [29]
  MBC: 670 µM (≈ 248 µg/mL)
Listeria monocytogenes [30]
  MBC: 540 µM (≈ 200 µg/mL)
Staphylococcus aureus [31]
  MBC: 270 µM (≈ 100 µg/mL)
Escherichia coli [32]
  MBC: 270 µM (≈ 100 µg/mL)

## CCCNc1nnc(Cc2cc(OC)c(OC)cc2S(=O)(=O)N(C)C)o1
Aspergillus fumigatus [1]
  MIC: 130 µM (≈ 50 µg/mL)
Pseudomonas aeruginosa [2]
  MBC: 260 µM (≈ 100 µg/mL)
Pseudomonas aeruginosa [3]
  MIC: 260 µM (≈ 100 µg/mL)
Trichoderma viride [4]
  MIC: 70 µM (≈ 26.9 µg/mL)
Staphylococcus aureus [5]
  MIC: 260 µM (≈ 100 µg/mL)
Salmonella typhimurium [6]
  MBC: 260 µM (≈ 100 µg/mL)
Trichoderma viride [7]
  MFC: 130 µM (≈ 50 µg/mL)
Aspergillus niger [8]
  MFC: 390 µM (≈ 150 µg/mL)
Bacillus cereus [9]
  MIC: 260 µM (≈ 100 µg/mL)
Aspergillus flavus [10]
  MFC: 390 µM (≈ 150 µg/mL)
Micrococcus flavus [11]
  MBC: 260 µM (≈ 100 µg/mL)
Aspergillus versicolor [12]
  MFC: 390 µM (≈ 150 µg/mL)
Aspergillus flavus [13]
  MIC: 130 µM (≈ 50 µg/mL)
Salmonella typhimurium [14]
  MIC: 130 µM (≈ 50 µg/mL)
Fulvia fulva [15]
  MFC: 260 µM (≈ 100 µg/mL)
Penicillium ochrochloron [16]
  MIC: 130 µM (≈ 50 µg/mL)
Enterobacter cloacae [17]
  MIC: 630 µM (≈ 242 µg/mL)
Talaromyces funiculosus [18]
  MFC: 780 µM (≈ 300 µg/mL)
Micrococcus flavus [19]
  MIC: 130 µM (≈ 50 µg/mL)
Talaromyces funiculosus [20]
  MIC: 260 µM (≈ 100 µg/mL)
Aspergillus fumigatus [21]
  MFC: 260 µM (≈ 100 µg/mL)
Listeria monocytogenes [22]
  MIC: 130 µM (≈ 50 µg/mL)
Escherichia coli [23]
  MIC: 630 µM (≈ 242 µg/mL)
Bacillus cereus [24]
  MBC: 260 µM (≈ 100 µg/mL)
Aspergillus niger [25]
  MIC: 130 µM (≈ 50 µg/mL)
Aspergillus versicolor [26]
  MIC: 260 µM (≈ 100 µg/mL)
Penicillium ochrochloron [27]
  MFC: 260 µM (≈ 100 µg/mL)
Fulvia fulva [28]
  MIC: 130 µM (≈ 50 µg/mL)
Enterobacter cloacae [29]
  MBC: 750 µM (≈ 288 µg/mL)
Listeria monocytogenes [30]
  MBC: 260 µM (≈ 100 µg/mL)
Staphylococcus aureus [31]
  MBC: 260 µM (≈ 100 µg/mL)
Escherichia coli [32]
  MBC: 630 µM (≈ 242 µg/mL)
